Laboratory results reported in PMC6955635 (Drug Design, Development and Therapy, 2020).

Experiments:
healthy males [1] = experiment: Adverse events, single-dose administration study; type: in vivo, human; details: single 12-h iv infusion, n = 6, number of subjects (%)
In short: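 Randomized, double-blind, dose-escalation study in healthy Japanese men: 8 per group, 1:3 placebo (D-mannitol) versus test compound at 3, 9 or 15 ng/kg/min. Single continuous IV infusion over 12 h (±30 min), hospitalized from the day before to the day after. Each escalation followed safety review of the next-day results. AEs were monitored throughout, plus vital signs, labs, physical exams and 12-lead ECG at set times. Monitor ECG ran to 24 h post-dose.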

[2] = Pharmacokinetics, plasma AM, single-dose administration study; type: in vivo, human; details: for AUC(0-t) / Cmax / Tmax / half-life: male, human, plasma, iv
healthy males [3] = experiment: Clinical laboratory tests; type: in vivo, human; details: all AM doses, single- and multiple-dose studies
[4] = Pharmacokinetics, plasma AM, multiple-dose administration study; type: in vivo, human; details: for half-life: T1/2 (terminal plasma elimination half-life), Phoenix WinNonlin; for half-life / Tmax: multiple administration, 8-h iv infusion 15 ng/kg/min per day for 7 days, mean ± SD; for Tmax: Tmax (time to maximum measured plasma concentration)
[5] = test system: normotensive and hypertensive patients; details: 30 ng/kg/min, after 90 min of intravenous infusion; cited from earlier work
healthy males [6] = experiment: Adverse events, multiple-dose administration study; type: in vivo, human
[7] = male, human, plasma, iv, 15 ng/kg/min, Day 1
[8] = male, human, plasma, iv, 15 ng/kg/min, Day 7

In the case of `CC[C@H](C)[C@H](NC(=O)[C@H](CCC(N)=O)NC(=O)[C@H](Cc1c[nH]cn1)NC(=O)[C@H](C)NC(=O)[C@H](CC(C)C)NC(=O)[C@H](CCCCN)NC(=O)[C@H](CCC(N)=O)NC(=O)[C@@H](NC(=O)[C@@H](NC(=O)[C@@H]1CSSC[C@H](NC(=O)CNC(=O)[C@H](Cc2ccccc2)NC(=O)[C@H](CO)NC(=O)[C@H](CCCNC(=N)N)NC(=O)[C@H](CC(C)C)NC(=O)CNC(=O)[C@H](CCC(N)=O)NC(=O)[C@H](Cc2ccccc2)NC(=O)[C@H](CC(N)=O)NC(=O)[C@H](CC(N)=O)NC(=O)[C@H](CCSC)NC(=O)[C@H](CO)NC(=O)[C@H](CCC(N)=O)NC(=O)[C@H](CCCNC(=N)N)NC(=O)[C@@H](N)Cc2ccc(O)cc2)C(=O)N[C@@H](CCCNC(=N)N)C(=O)N[C@@H](Cc2ccccc2)C(=O)NCC(=O)N[C@@H]([C@@H](C)O)C(=O)N1)[C@@H](C)O)C(C)C)C(=O)N[C@@H](Cc1ccc(O)cc1)C(=O)N[C@@H](CCC(N)=O)C(=O)N[C@@H](Cc1ccccc1)C(=O)N[C@H](C(=O)N[C@@H](CC(=O)O)C(=O)N[C@@H](CCCCN)C(=O)N[C@@H](CC(=O)O)C(=O)N[C@@H](CCCCN)C(=O)N[C@@H](CC(=O)O)C(=O)N[C@@H](CC(N)=O)C(=O)N[C@H](C(=O)N[C@@H](C)C(=O)N1CCC[C@H]1C(=O)N[C@@H](CCCNC(=N)N)C(=O)N[C@@H](CO)C(=O)N[C@@H](CCCCN)C(=O)N[C@H](C(=O)N[C@@H](CO)C(=O)N1CCC[C@H]1C(=O)N[C@@H](CCC(N)=O)C(=O)NCC(=O)N[C@@H](Cc1ccc(O)cc1)C(N)=O)[C@@H](C)CC)C(C)C)[C@@H](C)O` [Adrenomedullin], the Any adverse event (healthy males [1]; high dose 15 ng/kg/min) is reported as 2(33.3%), the Deaths (healthy males [1]; high dose 15 ng/kg/min) is reported as 0 and the “Diarrhea (gastrointestinal disorders)” value (healthy males [1]; high dose 15 ng/kg/min) is reported as 0. The “Headache (nervous system disorders)” value (healthy males [1]; high dose 15 ng/kg/min) was 1(16.7%), the “Palpitations (cardiac disorders)” value (healthy males [1]; high dose 15 ng/kg/min) was 0 and the Serious adverse events (healthy males [1]; high dose 15 ng/kg/min) was 0. For the same molecule, the Severe adverse events (healthy males [1]; high dose 15 ng/kg/min) was 0, the Treatment-related adverse events (healthy males [1]; high dose 15 ng/kg/min) was 2(33.3%) and the “Wenckebach type atrioventricular block (cardiac disorders)” value (“Wenckebach type atrioventricular block” below) (healthy males [1]; high dose 15 ng/kg/min) was 1(16.7%). The Any adverse event (healthy males [1]; low dose 3 ng/kg/min) was 0, the Deaths (healthy males [1]; low dose 3 ng/kg/min) was 0 and the “Diarrhea (gastrointestinal disorders)” value (healthy males [1]; low dose 3 ng/kg/min) was 0. For the same molecule, the “Headache (nervous system disorders)” value (healthy males [1]; low dose 3 ng/kg/min) was 0, the “Palpitations (cardiac disorders)” value (healthy males [1]; low dose 3 ng/kg/min) was 0 and the Serious adverse events (healthy males [1]; low dose 3 ng/kg/min) was 0. For the same molecule, the Severe adverse events (healthy males [1]; low dose 3 ng/kg/min) was 0, the Treatment-related adverse events (healthy males [1]; low dose 3 ng/kg/min) was 0 and the “Wenckebach type atrioventricular block” value (healthy males [1]; low dose 3 ng/kg/min) was 0. The Any adverse event (healthy males [1]; medium dose 9 ng/kg/min) was 3(50.0%), the Deaths (healthy males [1]; medium dose 9 ng/kg/min) was 0 and the “Diarrhea (gastrointestinal disorders)” value (healthy males [1]; medium dose 9 ng/kg/min) was 0. For the same molecule, the “Headache (nervous system disorders)” value (healthy males [1]; medium dose 9 ng/kg/min) was 1(16.7%), the “Palpitations (cardiac disorders)” value (healthy males [1]; medium dose 9 ng/kg/min) was 0 and the Serious adverse events (healthy males [1]; medium dose 9 ng/kg/min) was 0. The Severe adverse events (healthy males [1]; medium dose 9 ng/kg/min) was 0, the Treatment-related adverse events (healthy males [1]; medium dose 9 ng/kg/min) was 3(50.0%) and the “Wenckebach type atrioventricular block” value (healthy males [1]; medium dose 9 ng/kg/min) was 2(33.3%). The “Increase of Cmax compared to the basal concentration of AM” value ([2]; high-dose AM group (15 ng/kg/min), single 12-h iv infusion) was “sevenfold”, the AUC(0-t) ([2]; 3 ng/kg/min) was 0.163 ± 0.0212 ng·h/mL and the Cmax ([2]; 3 ng/kg/min) was 0.01 ± 0.0011 ng/mL. For the same molecule, the Tmax ([2]; 3 ng/kg/min) was 9.3 ± 4.7 h, the half-life ([2]; 3 ng/kg/min) was 1.04 ± 0.92 h and the AUC(0-t) ([2]; 9 ng/kg/min) was 0.295 ± 0.0521 ng·h/mL. It also gave a Cmax ([2]; 9 ng/kg/min) of 0.0255 ± 0.0037 ng/mL, a Tmax ([2]; 9 ng/kg/min) of 10.7 ± 1.6 h and a half-life ([2]; 9 ng/kg/min) of 0.3 ± 0.2 h. The AUC(0-t) ([2]; 15 ng/kg/min) was 0.532 ± 0.0915 ng·h/mL, the Cmax ([2]; 15 ng/kg/min) was 0.0504 ± 0.0093 ng/mL and the Tmax ([2]; 15 ng/kg/min) was 10 ± 2.2 h. For the same molecule, the half-life ([2]; 15 ng/kg/min) was 0.23 ± 0.15 h, the “Changes in clinical laboratory test values” (healthy males [3]) was “no changes due to the direct effect of AM” and the “Accumulation of plasma AM” value ([4]; after the end of the 7-day AM administration, 15 ng/kg/min 8 h per day) was “accumulation was not observed”. For the same molecule, the Cmax ([4]; male, human, plasma, iv, 15 ng/kg/min) was 0.0479 ± 0.0109 ng/mL, the half-life [4, 7] was 0.45 ± 0.66 h and the half-life [4, 8] was 0.17 ± 0.07 h. The Tmax [4, 7] was 7.2 ± 1.1 h, the Tmax [4, 8] was 6.8 ± 1.1 h and the “Effect on BP” value [5] was “clear decrease in BP”. For the same molecule, the “ECG abnormalities, including monitor ECG” value (healthy males [6]; 15 ng/kg/min 8 h per day for 7 days) was “not reported” and the “Withdrawal from the study due to headache” value (healthy males [6]; AM 15 ng/kg/min group, n = 6) was “one withdrawal”.
